IDE inh: cellular human IDE inhibition; P14735; HEK cells, FAbetaB cleavage, fluorescence polarization; inhibition, % at 5.59 µM; hit rate 0.41% among 320,000; AID 434962;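 active means percent inhibition above the average of all tested compounds plus 3 SD, set per screening campaign, cut at about 16% in these data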;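 further: IDE supplied by intact live HEK cells; FP after avidin binding of uncleaved biotin substrate so inhibition keeps polarization high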
HDAC3 inh: inhibitors of human histone deacetylase 3; recombinant HDAC3, fluorogenic peptide/trypsin coupled, fluorescence; inhibition, % at 8.3 µM; hit rate 0.15% among 320,000; in the data active means inhibition above about 26%, passing the limit was not always enough
Target sequence (O15379 whole entry, looked up): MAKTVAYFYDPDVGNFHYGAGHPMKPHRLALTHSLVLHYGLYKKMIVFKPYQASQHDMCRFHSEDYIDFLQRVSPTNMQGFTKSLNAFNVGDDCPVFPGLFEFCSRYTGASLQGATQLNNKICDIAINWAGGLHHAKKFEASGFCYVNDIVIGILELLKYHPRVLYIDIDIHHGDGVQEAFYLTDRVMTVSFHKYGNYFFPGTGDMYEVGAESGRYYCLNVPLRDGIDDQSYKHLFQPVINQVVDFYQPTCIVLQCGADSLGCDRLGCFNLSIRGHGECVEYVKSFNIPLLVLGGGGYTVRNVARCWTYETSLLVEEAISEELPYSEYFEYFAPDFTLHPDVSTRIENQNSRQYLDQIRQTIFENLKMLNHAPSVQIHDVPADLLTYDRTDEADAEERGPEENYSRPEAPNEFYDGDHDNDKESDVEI
Efflux pump inh: blocks antifungal efflux pumps in multiplex yeast assay. AID 485275. S. cerevisiae Candida pump triplex, Nile Red efflux. hit rate 0.44% among 330,000. inhibition, % at 10 µM;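 active means plate passing quality check with inhibition over a set limit, or well fluorescence over plate mean plus 4 SD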;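 further: Nile Red retained in pooled yeast measured as flow cytometry median fluorescence; higher means more Nile Red kept so more efflux inhibition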
TbMetRS inhib: Trypanosoma brucei MetRS inhibition; purified T. brucei MetRS, ATP depletion, Kinase-Glo luminescence; inhibition, % at 11.9 µM; hit rate 0.4% among 360,000; AID 624268;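 active means inhibition above a per-plate cutoff of the control wells' mean inhibition plus 3 SD, cut at about 5.5% in these data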
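Test system: purified T. brucei MetRS enzyme. Also added: ATP, methionine and E. coli bulk tRNA substrates. Compound: 11.9 µM single point. Schedule: 15 min enzyme-compound preincubation, 2 h reaction, 10 min detection, 25 °C. Signal: luciferase luminescence of residual ATP, Kinase-Glo. Evaluation: percent inhibition versus plate control medians. Controls: DMSO wells, low control.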
IDE cell activ: IDE (human) activation, cell-based; HEK cells, FAbeta-B cleavage, fluorescence polarization; 0% vehicle, 100% cell-free pure enzyme wells; activation, % at 5.96 µM; AID 493087; hit rate 0.073% among 340,000; P14735;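 active means activation above the mean of all tested compounds plus 3 SD, set per screening campaign, cut at about 17% in these data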
CR mimetic SO: yeast age-related superoxide inhibition as caloric restriction mimetic. AID 2690. superoxide response (% of plate mean), % at 10 µM. S. cerevisiae aged cells, superoxide DHE fluorescence; active compounds read low. hit rate 0.18% among 330,000;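 active means superoxide response under a set limit, about three screen SD below normal, cut at about 65% in these data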;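 further: yeast aged for seven days with compound at 30 °C before DHE staining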
TbMetRS confirm: confirmation of Trypanosoma brucei MetRS inhibitors; shares compounds with TbMetRS inhib; T. brucei MetRS enzyme, luminescence (ATP depletion); inhibition, % at 11.9 µM; hit rate 93% among 1,400; AID 624412; in the data active means inhibition above about 7%
Jurkat cytotox: kills Jurkat cells in T. brucei MetRS counterscreen; Jurkat cells viability, ATP luminescence; hit rate 12% among 1,400; shares compounds with TbMetRS inhib; inhibition, % at 8.3 µM; in the data active means inhibition above about 15%
TbMetRS FP orth: T. brucei MetRS inhibition, orthogonal assay. inhibition, % at 11.9 µM. hit rate 44% among 1,400. AID 651607. purified T. brucei MetRS, fluorescence polarization. shares compounds with TbMetRS inhib; in the data active means inhibition above about 17%
Numbers stand for hits. Compounds with a hit are over-represented: about 1.4% of the library has one in this group of screens.

Results for Cc1cccc(NC(=O)c2ccc(-n3cncn3)c([N+](=O)[O-])c2)c1 ?
IDE inh: inactive; HDAC3 inh: inactive; Efflux pump inh: inactive; TbMetRS inhib: 20.4; IDE cell activ: inactive; CR mimetic SO: inactive; TbMetRS confirm: 57.0; Jurkat cytotox: inactive; TbMetRS FP orth: 29.2

How did OC(c1cc(F)cc(Cl)c1)c1ncc(-c2cccc(C(F)(F)F)c2)[nH]1 (stereo unspecified) do in these assays?
TbMetRS inhib: 16; TbMetRS confirm: 45; Jurkat cytotox: inactive; TbMetRS FP orth: 31

How did COCCNC(=O)CSc1ccc(-c2nc3ccccc3[nH]2)cn1 do in these assays?
IDE inh: inactive; HDAC3 inh: inactive; Efflux pump inh: inactive; TbMetRS inhib: 11; IDE cell activ: inactive; CR mimetic SO: inactive; TbMetRS confirm: 19; Jurkat cytotox: inactive; TbMetRS FP orth: inactive

Results for N=c1sccn1CC(=O)NCc1ccc(Cl)cc1Cl ?
IDE inh: inactive; HDAC3 inh: inactive; Efflux pump inh: inactive; TbMetRS inhib: 29; IDE cell activ: inactive; CR mimetic SO: inactive; TbMetRS confirm: 51; Jurkat cytotox: inactive; TbMetRS FP orth: inactive

Results for O=C(O)[C@H]1CCCN1C(=O)c1ccccc1N1C(=O)[C@@H]2Cc3c([nH]c4ccccc34)C(c3cccc(Cl)c3)N2C1=O (stereo partly specified) ?
IDE inh: inactive; HDAC3 inh: inactive; Efflux pump inh: inactive; TbMetRS inhib: 8.3; IDE cell activ: inactive; CR mimetic SO: inactive; TbMetRS confirm: 18.3; Jurkat cytotox: inactive; TbMetRS FP orth: inactive

Results for CN(CC(=O)Nc1ccc(Cl)c(C(F)(F)F)c1)C(=O)/C=C/c1cccs1 ?
IDE inh: inactive; HDAC3 inh: inactive; Efflux pump inh: inactive; TbMetRS inhib: 20.6; IDE cell activ: inactive; CR mimetic SO: inactive; TbMetRS confirm: 70.3; Jurkat cytotox: inactive; TbMetRS FP orth: 41.1

Results for CCC(CO)Oc1cc(NCc2ccc(C(C)(C)C)cc2)c2ncn(C(C)C)c2c1 (stereo unspecified) ?
IDE inh: inactive; HDAC3 inh: inconclusive; Efflux pump inh: inactive; TbMetRS inhib: inactive; IDE cell activ: inactive; CR mimetic SO: inactive

How did O=C(CN(Cc1ccc(F)cc1)C(=O)CNS(=O)(=O)c1ccc(Cl)cc1)NCC1CCCO1 (stereo unspecified) do in these assays?
IDE inh: inactive; HDAC3 inh: inactive; Efflux pump inh: inactive; TbMetRS inhib: inactive; IDE cell activ: inactive; CR mimetic SO: inactive

How did O=C(CSc1nccc(=O)[nH]1)Nc1ccc(Oc2ccccc2)cc1 do in these assays?
IDE inh: inactive; HDAC3 inh: inactive; Efflux pump inh: inactive; TbMetRS inhib: inactive; IDE cell activ: inactive; CR mimetic SO: inactive

Results for COc1ccc(-n2cc(CNCCCn3ccnc3)c(-c3cccc(F)c3)n2)cc1 ?
IDE inh: inactive; HDAC3 inh: inactive; Efflux pump inh: inactive; TbMetRS inhib: 15.9; IDE cell activ: inactive; CR mimetic SO: inactive; TbMetRS confirm: inactive; Jurkat cytotox: inactive; TbMetRS FP orth: inactive

What do the screens show for `O=C(Oc1ccc(-c2nnco2)cc1)N1CCOCC1`?
IDE inh: inactive; HDAC3 inh: inactive; Efflux pump inh: inactive; TbMetRS inhib: inactive; IDE cell activ: inactive; CR mimetic SO: inactive

How did NC(=O)[C@@H]1CCCNc2c(I)cc([N+](=O)[O-])cc2C(=O)N[C@@H](CO)C(=O)N[C@@H](Cc2ccc(O)cc2)C(=O)N1 do in these assays?
IDE inh: inactive; HDAC3 inh: inactive; Efflux pump inh: inactive; TbMetRS inhib: 7.4; IDE cell activ: inactive; CR mimetic SO: inactive; TbMetRS confirm: 21.0; Jurkat cytotox: inactive; TbMetRS FP orth: inactive

How did CC(=O)Oc1ccc2c(=O)c(/C=N/c3cc(=O)[nH]c(=S)[nH]3)coc2c1 do in these assays?
IDE inh: inactive; HDAC3 inh: inactive; Efflux pump inh: inactive; TbMetRS inhib: 8.0; IDE cell activ: inactive; CR mimetic SO: inactive; TbMetRS confirm: 13.4; Jurkat cytotox: inactive; TbMetRS FP orth: inactive

What do the screens show for `Cc1ccc(NC(=O)CN(C)C(=O)CCSc2ccc(F)cc2)cc1`?
IDE inh: inactive; HDAC3 inh: inactive; Efflux pump inh: inactive; TbMetRS inhib: 43; IDE cell activ: inactive; CR mimetic SO: inactive; TbMetRS confirm: 80; Jurkat cytotox: inactive; TbMetRS FP orth: 60

How did CCOc1ccc(S(=O)(=O)N(CC)CC(=O)NCc2cccnc2)cc1C do in these assays?
IDE inh: inactive; HDAC3 inh: inactive; Efflux pump inh: inactive; TbMetRS inhib: inactive; IDE cell activ: inactive; CR mimetic SO: inactive

Results for O=C(Nc1ccc(F)cc1F)c1ccc(-n2cccn2)c([N+](=O)[O-])c1 ?
IDE inh: inactive; HDAC3 inh: inactive; Efflux pump inh: inactive; TbMetRS inhib: inactive; IDE cell activ: inactive; CR mimetic SO: inactive

How did O=C1c2ccccc2S(=O)(=O)c2cc(N3CCC4(CC3)OCCO4)ccc21 do in these assays?
IDE inh: inactive; HDAC3 inh: inactive; Efflux pump inh: inactive; CR mimetic SO: inactive

How did O=C(CCNS(=O)(=O)c1cccc2nonc12)Nc1ccc(Cl)cc1 do in these assays?
IDE inh: inactive; HDAC3 inh: inactive; Efflux pump inh: inactive; TbMetRS inhib: 10.1; IDE cell activ: inactive; CR mimetic SO: inactive; TbMetRS confirm: 21.3; Jurkat cytotox: inactive; TbMetRS FP orth: inactive

Results for CC(=O)c1ccccc1NC(=O)CCCNC(=O)c1ccc(Cl)cc1 ?
IDE inh: inactive; HDAC3 inh: inactive; Efflux pump inh: inactive; TbMetRS inhib: inactive; IDE cell activ: inactive; CR mimetic SO: inactive

Results for Clc1cc(Br)ccc1OCCn1ccnc1 ?
IDE inh: inactive; HDAC3 inh: inactive; Efflux pump inh: inactive; TbMetRS inhib: inactive; IDE cell activ: inactive; CR mimetic SO: inactive

What do the screens show for `Cn1nc(-c2ccccn2)nc2c(=O)n(C)c(=O)nc1-2`?
IDE inh: inactive; Efflux pump inh: inactive; TbMetRS inhib: 31; IDE cell activ: inactive; CR mimetic SO: inactive; TbMetRS confirm: 31; Jurkat cytotox: 66; TbMetRS FP orth: inactive

What do the screens show for `O=C(COC(=O)CCCSc1nc2ccccc2[nH]1)Nc1ccc(Cl)cc1`?
IDE inh: inactive; HDAC3 inh: inactive; Efflux pump inh: inactive; TbMetRS inhib: 13; IDE cell activ: inactive; CR mimetic SO: inactive; TbMetRS confirm: 21; Jurkat cytotox: inactive; TbMetRS FP orth: inactive

How did O=C(C[C@H]1C[C@H](C(=O)N2CCOCC2)[C@@]2(CCC3CCCC3)c3[nH]c4cc(-c5ccco5)ccc4c3CCN2C1=O)NCc1ccco1 do in these assays?
Efflux pump inh: inactive; TbMetRS inhib: inactive; IDE cell activ: inactive; CR mimetic SO: inactive
